Measured values: ChEMBL document CHEMBL5260824, “9-Deazapurines as Broad-Spectrum Inhibitors of the ABC Transport Proteins P-Glycoprotein, Multidrug Resistance-Associated Protein 1, and Breast Cancer Resistance Protein” (J Med Chem, 2017)
Values belong to the molecule of their own block, whether it stands above or below them.

How the values were obtained:
[1] = target: T1, Multidrug resistance-associated protein 1 (Homo sapiens, UniProt P33527); assay: Inhibition of human MRP1 expressed in human MDR cells measured for 2 hrs; type: cell-based
T1 sequence (P33527 whole entry): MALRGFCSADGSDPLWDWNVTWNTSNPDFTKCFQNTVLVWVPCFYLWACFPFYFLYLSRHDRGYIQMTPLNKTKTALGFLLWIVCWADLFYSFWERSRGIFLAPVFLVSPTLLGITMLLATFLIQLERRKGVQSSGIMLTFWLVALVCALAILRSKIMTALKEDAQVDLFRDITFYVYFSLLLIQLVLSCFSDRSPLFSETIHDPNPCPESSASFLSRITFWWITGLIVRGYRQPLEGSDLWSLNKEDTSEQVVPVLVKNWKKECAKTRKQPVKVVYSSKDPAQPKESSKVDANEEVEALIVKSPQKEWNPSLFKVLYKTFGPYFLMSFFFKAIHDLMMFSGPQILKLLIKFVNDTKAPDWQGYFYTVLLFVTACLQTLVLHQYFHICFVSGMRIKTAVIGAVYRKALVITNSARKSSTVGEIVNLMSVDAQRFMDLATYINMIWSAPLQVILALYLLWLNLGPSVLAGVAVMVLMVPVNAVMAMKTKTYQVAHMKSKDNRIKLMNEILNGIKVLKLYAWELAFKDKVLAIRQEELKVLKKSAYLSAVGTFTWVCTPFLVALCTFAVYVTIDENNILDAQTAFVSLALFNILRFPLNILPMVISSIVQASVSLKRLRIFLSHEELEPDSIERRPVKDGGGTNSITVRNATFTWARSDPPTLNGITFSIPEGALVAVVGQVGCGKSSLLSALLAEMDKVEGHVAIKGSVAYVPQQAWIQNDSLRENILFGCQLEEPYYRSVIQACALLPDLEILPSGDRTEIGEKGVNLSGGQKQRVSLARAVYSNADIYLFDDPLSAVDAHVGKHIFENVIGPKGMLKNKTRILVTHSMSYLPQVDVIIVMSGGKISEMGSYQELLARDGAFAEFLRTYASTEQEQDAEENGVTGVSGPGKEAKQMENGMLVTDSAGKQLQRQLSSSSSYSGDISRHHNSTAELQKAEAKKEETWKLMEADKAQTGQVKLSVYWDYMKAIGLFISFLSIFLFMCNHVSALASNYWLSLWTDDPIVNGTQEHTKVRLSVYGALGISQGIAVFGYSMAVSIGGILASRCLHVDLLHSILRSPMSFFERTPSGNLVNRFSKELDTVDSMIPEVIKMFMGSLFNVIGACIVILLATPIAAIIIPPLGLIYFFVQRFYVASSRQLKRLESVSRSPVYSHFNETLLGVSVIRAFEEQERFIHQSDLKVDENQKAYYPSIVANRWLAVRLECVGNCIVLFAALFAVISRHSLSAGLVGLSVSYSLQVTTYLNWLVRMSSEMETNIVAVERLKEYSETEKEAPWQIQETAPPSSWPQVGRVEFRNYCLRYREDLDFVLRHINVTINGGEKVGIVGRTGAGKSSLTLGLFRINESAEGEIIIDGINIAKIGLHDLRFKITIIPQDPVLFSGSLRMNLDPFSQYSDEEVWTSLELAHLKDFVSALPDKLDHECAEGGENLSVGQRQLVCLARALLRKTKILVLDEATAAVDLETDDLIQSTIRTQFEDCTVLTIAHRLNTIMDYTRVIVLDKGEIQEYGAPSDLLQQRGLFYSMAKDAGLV

[2] = target: T2, ATP-dependent translocase ABCB1 (Homo sapiens, UniProt P08183); assay: Inhibition of P-gp (unknown origin)
T2 sequence (P08183 whole entry): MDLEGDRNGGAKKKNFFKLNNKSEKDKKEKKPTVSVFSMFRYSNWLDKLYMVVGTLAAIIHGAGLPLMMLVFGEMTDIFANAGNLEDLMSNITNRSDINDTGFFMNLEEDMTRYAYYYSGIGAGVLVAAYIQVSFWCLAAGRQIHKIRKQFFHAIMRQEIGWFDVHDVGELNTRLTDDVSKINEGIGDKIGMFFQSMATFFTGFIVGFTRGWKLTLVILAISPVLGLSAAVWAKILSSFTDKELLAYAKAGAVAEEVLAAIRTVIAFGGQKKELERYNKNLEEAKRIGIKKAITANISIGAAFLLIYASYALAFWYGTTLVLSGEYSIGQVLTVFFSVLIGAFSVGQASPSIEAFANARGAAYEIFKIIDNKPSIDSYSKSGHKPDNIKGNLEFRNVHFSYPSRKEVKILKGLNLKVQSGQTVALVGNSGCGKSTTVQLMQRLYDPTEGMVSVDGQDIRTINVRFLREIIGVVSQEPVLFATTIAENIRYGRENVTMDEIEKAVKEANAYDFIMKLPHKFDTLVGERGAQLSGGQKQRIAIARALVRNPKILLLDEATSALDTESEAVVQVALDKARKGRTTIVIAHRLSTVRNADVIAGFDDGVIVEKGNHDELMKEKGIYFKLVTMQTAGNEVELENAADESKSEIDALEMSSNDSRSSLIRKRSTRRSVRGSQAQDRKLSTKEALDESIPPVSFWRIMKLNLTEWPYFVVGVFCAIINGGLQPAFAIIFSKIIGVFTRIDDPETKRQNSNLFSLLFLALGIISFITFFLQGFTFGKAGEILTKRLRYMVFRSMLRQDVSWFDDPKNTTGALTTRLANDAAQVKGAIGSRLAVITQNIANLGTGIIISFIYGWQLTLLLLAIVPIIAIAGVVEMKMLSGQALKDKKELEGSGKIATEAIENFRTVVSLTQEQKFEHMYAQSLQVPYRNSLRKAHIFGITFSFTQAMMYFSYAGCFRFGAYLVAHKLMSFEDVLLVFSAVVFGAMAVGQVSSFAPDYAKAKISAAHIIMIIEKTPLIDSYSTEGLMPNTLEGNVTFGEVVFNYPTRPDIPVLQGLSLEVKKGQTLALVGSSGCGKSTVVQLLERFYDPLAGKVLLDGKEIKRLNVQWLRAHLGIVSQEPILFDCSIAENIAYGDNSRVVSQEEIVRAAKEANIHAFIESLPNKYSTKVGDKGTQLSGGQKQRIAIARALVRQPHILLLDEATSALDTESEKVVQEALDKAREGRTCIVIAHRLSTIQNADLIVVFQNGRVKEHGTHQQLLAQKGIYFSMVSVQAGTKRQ

[3] = target: T3, Broad substrate specificity ATP-binding cassette transporter ABCG2 (Homo sapiens, UniProt Q9UNQ0); assay: Inhibition of BCRP (unknown origin) expressed in MDCK cells assessed as increase in Hoechst 33342 accumulation incubated for 30 mins by Hoechst 33342 dye based fluorescence assay; type: cell-based
T3 sequence (Q9UNQ0 whole entry): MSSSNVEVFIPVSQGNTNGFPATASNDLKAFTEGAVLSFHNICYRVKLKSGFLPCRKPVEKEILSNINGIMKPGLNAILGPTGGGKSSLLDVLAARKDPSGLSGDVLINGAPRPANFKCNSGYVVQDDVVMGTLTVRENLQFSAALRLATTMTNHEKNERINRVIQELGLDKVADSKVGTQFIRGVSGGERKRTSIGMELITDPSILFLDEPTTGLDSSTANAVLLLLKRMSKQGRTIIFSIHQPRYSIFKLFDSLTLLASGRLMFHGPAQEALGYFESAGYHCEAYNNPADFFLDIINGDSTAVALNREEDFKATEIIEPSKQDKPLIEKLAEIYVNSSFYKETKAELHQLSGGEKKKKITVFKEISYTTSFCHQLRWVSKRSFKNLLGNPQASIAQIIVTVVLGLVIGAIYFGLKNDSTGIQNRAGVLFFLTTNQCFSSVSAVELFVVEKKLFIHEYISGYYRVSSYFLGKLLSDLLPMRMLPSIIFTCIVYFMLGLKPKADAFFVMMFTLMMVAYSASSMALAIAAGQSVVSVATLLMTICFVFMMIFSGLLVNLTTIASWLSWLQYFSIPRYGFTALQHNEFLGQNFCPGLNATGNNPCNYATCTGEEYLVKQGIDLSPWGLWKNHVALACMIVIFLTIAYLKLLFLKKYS

[4] = target: T1, Multidrug resistance-associated protein 1; assay: Inhibition of MRP1 (unknown origin)
[5] = Inhibition of SN-38 sensitive dog MDCK-II-BCRP cells expressing BCRP measured for 72 hrs by MTT assay; type: functional; conditions: Canis lupus familiaris
[6] = Inhibition of cell growth in SN-38 resistant dog MDCK-II-BCRP cells expressing BCRP measured for 72 hrs by MTT assay; type: functional; conditions: Canis lupus familiaris
In short: (§1)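 Reversal assay: resistant lines (A2780/ADR, H69AR, MDCK II BCRP) and parental lines seeded as for MTT assay with modulator solutions of 1, 10 and 100 µM added (final 0.1, 1, 10 µM) and daunorubicin (P-gp, MRP1) or SN-38 (BCRP) at final 10 nM–10 µM. 72 h, MTT read-out; GI50 by variable-slope fit. Resistance factor = resistant/sensitive GI50; potentiation factor = GI50 without/with modulator.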

[7] = target: T3, Broad substrate specificity ATP-binding cassette transporter ABCG2; assay: Inhibition of BCRP (unknown origin) expressed in MDCK cells assessed as increase in Hoechst 33342 accumulation incubated for 60 mins by Hoechst 33342 dye based fluorescence assay; type: cell-based
BCRP (ABCG2) [8] = target: T4, BCRP (ABCG2) (Homo sapiens, UniProt Q9UNQ0); assay: Inhibition of BCRP (unknown origin) expressed in dog MDCK-II cells at 10 uM using pheophorbide A as substrate preincubated for 20 mins followed by substrate addition and measured after 120 mins by flow cytometry analysis relative to control; type: cell-based; conditions: probe pheophorbide A
T4 sequence (Q9UNQ0 whole entry): T3 sequence (Q9UNQ0 whole entry)
In short: (§2)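 MDCK II cells transfected with human wild-type BCRP cDNA C-terminally fused to GFP, grown in DMEM/10% FBS. About 45,000 cells per well preincubated 20 min at 37 °C, 5% CO2 with compound (100 nM–100 µM added solutions), then pheophorbide A (5 µM solution added) for 120 min to steady state. Resuspended; flow cytometry, 488 nm excitation, FL3 (≥670 nm); GFP in FL1. Reference inhibitor 24 at 10 µM = 100%.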

MRP1 [9] = target: T5, MRP1 (Homo sapiens, UniProt P33527); assay: Inhibition of MRP1 in human NCI-H69AR cells at 10 uM incubated for 180 mins in presence of daunorubicin by flow cytometry analysis relative to control; type: cell-based; conditions: probe daunorubicin
T5 sequence (P33527 whole entry): as the sequence (P33527 whole entry) above
In short: (§3)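 H69AR cells (doxorubicin-selected small cell lung cancer, RPMI-1640/20% FBS), about 60,000 per well, preincubated 15 min with compound (100 nM–100 µM added solutions, in unsupplemented medium), then daunorubicin (30 µM solution added); steady state after 180 min, 37 °C, 5% CO2. Cells resuspended; flow cytometry, 488 nm excitation, FL3 (≥670 nm). Reference inhibitor 75 at 10 µM = 100%; Imax relative to it.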

[10] = target: T2, ATP-dependent translocase ABCB1; assay: Inhibition of P-gp (unknown origin) incubated for 30 mins by calcein AM analysis
In short: (§4)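 A2780/ADR cells (doxorubicin-selected, P-gp overexpressing), about 30,000 per well in Krebs-HEPES buffer pH 7.4, incubated 30 min at 37 °C with compound (100 nM–100 µM added solutions). Calcein AM (3.125 µM solution added) then fluorescence read every 60 s at 37 °C, ex 485/em 520 nm; slope over minutes 5–30 plotted vs log concentration. Cyclosporine A 10 µM = 100% inhibition, buffer = 0%.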

[11] = target: T3, Broad substrate specificity ATP-binding cassette transporter ABCG2; assay: Inhibition of BCRP (unknown origin) expressed in dog MDCK-II cells using pheophorbide A as substrate preincubated for 20 mins followed by substrate addition and measured after 120 mins by flow cytometry analysis; type: cell-based; in short: as §2
P-gp (ABCB1) [12] = target: T6, P-gp (ABCB1) (Homo sapiens, UniProt P08183); assay: Inhibition of P-gp (unknown origin) at 10 uM incubated for 30 mins by calcein AM analysis relative to control; conditions: probe calcein AM; in short: as §4
T6 sequence (P08183 whole entry): as the sequence (P08183 whole entry) above

[13] = target: T3, Broad substrate specificity ATP-binding cassette transporter ABCG2; assay: Inhibition of BCRP (unknown origin)
In short: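 Pheophorbide A accumulation in MDCK II cells transfected with human wild-type BCRP cDNA C-terminally linked to GFP, ~45,000 cells/well. Compound (100 nM–100 µM) preincubated 20 min at 37 °C, 5% CO2. Pheophorbide A stock 5 µM added, then 120 min to steady state. Flow cytometry read-out: FL3 (≥670 nm, 488 nm excitation).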

[14] = target: T1, Multidrug resistance-associated protein 1; assay: Inhibition of MRP1 in human NCI-H69AR cells incubated for 180 mins in presence of daunorubicin by flow cytometry analysis; type: cell-based; in short: as §3
BCRP (ABCG2) [15] = target: T4, BCRP (ABCG2); assay: Inhibition of BCRP (unknown origin) expressed in dog MDCK-II cells assessed as maximum inhibition using pheophorbide A as substrate preincubated for 20 mins followed by substrate addition and measured after 120 mins by flow cytometry analysis relative to control; type: cell-based; conditions: probe pheophorbide A, time 140 min, read-out: Imax; in short: as §2
MRP1 [16] = target: T5, MRP1; assay: Inhibition of MRP1 in human NCI-H69AR cells assessed as maximum inhibition at 10 uM incubated for 180 mins in presence of daunorubicin by flow cytometry analysis relative to control; type: cell-based; conditions: probe daunorubicin; in short: as §3
P-gp (ABCB1) [17] = target: T6, P-gp (ABCB1); assay: Inhibition of P-gp (unknown origin) expressed in dog MDCK-MDR1cells assessed as maximum inhibition by calcein AM accumulation assay relative to control; type: cell-based; conditions: MDCK-MDR1 cells, probe calcein AM, read-out: Imax
MRP1 [18] = target: T5, MRP1; assay: Inhibition of MRP1 in human NCI-H69AR cells assessed as maximum inhibition incubated for 180 mins in presence of daunorubicin by flow cytometry analysis relative to control; type: cell-based; conditions: probe daunorubicin, read-out: Imax; in short: as §3
P-gp (ABCB1) [19] = target: T6, P-gp (ABCB1); assay: Inhibition of P-gp (unknown origin) expressed in dog MDCK-MDR1cells assessed as maximum inhibition at 10 uM by calcein AM accumulation assay relative to control; type: cell-based; conditions: MDCK-MDR1 cells, probe calcein AM
[20] = target: T1, Multidrug resistance-associated protein 1; assay: Inhibition of MRP1 (unknown origin) measured for 2 hrs
H69AR = assay: Inhibition of cell growth in Daunorubicin resistant human NCI-H69AR cells expressing MRP1 measured for 72 hrs by MTT assay; type: functional; in short: as §1
[21] = Inhibition of cell growth in Daunorubicin resistant human A2780 ADR cells expressing P-gp measured for 72 hrs by MTT assay; type: functional; in short: as §1
[22] = Resistance factor, ratio of GI50 for inhibition of cell growth in daunorubicin resistant human A2780 ADR cells expressing P-gp measured for 72 hrs by MTT assay to GI50 for inhibition of daunorubicin sensitive human A2780 cells measured for 72 hrs by MTT assay
[23] = Inhibition of daunorubicin sensitive human NCI-H69AR cells expressing MRP1 measured for 72 hrs by MTT assay; type: functional; in short: as §1
[24] = Resistance factor, ratio of GI50 for inhibition of cell growth in daunorubicin resistant human NCI-H69AR cells expressing MRP1 to GI50 for inhibition of daunorubicin sensitive human NCI-H69 cells
[25] = Inhibition of daunorubicin sensitive human A2780 ADR cells expressing P-gp measured for 72 hrs by MTT assay; type: functional; in short: as §1

IC50 [1]: 1310 nM
IC50 [2]: 105 nM
SMILES: N#Cc1c2n(c3c(N4CCN(CCc5ccc(F)c(F)c5)CC4)nc(-c4ccncc4)nc13)CCCC2

IC50 [3]: 1190 nM
SMILES: COc1ccc(Nc2nc(-c3ccccc3)nc3ccccc23)cc1OC

IC50 [4]: 320 nM
IC50 [2]: 1330 nM
SMILES: COc1cc(N(C)C(=O)Cc2cccc(-n3c(=O)c4c(C)onc4c4c(Cl)cccc43)c2)cc(OC)c1OC

SMILES: CCc1c2c(nc3ccc(O)cc13)-c1cc3c(c(=O)n1C2)COC(=O)[C@]3(O)CC [7-ETHYL-10-HYDROXYCAMPTOTHECIN]
GI50 [5]: 86 nM
GI50 [6]: 1710 nM

IC50 [7]: 573 nM
IC50 [2]: 494 nM
SMILES: COc1ccc(/C=C/C(=O)c2ccccc2NC(=O)c2cnc3ccccc3c2)cc1OC

SMILES: N#Cc1c2n(c3c(N4CCN(CCc5c[nH]c6ccccc56)CC4)ncnc13)CCCC2
inhibition at 2 h, 10 µM (BCRP (ABCG2) [8]): > 25%
inhibition at 3 h, 10 µM (MRP1 [9]): 25%
IC50 [10]: 5620 nM
IC50 [11]: 3410 nM
inhibition at 0.5 h, 10 µM (P-gp (ABCB1) [12]): > 25%
IC50 [13]: 3410 nM
IC50 [14]: 344 nM

Emax at 2 h (BCRP (ABCG2) [15]): 28%
inhibition at 2 h, 10 µM (BCRP (ABCG2) [8]): > 25%
inhibition at 3 h, 10 µM (MRP1 [16]): 60%
inhibition at 3 h, 10 µM (MRP1 [9]): > 25%
IC50 [10]: 1110 nM
IC50 [11]: 839 nM
inhibition at 0.5 h, 10 µM (P-gp (ABCB1) [12]): > 25%
Emax (P-gp (ABCB1) [17]): 26%
Emax at 3 h (MRP1 [18]): 61%
IC50 [14]: 405 nM
SMILES: c1ccc(CCN2CCN(c3ncnc4c3[nH]c3ccccc34)CC2)cc1

IC50 [2]: 2160 nM
SMILES: COc1ccc(C(=O)/C=C/c2ccc(OC)c(OC)c2)c(OC(=O)c2ccccc2OC)c1

inhibition at 2 h, 10 µM (BCRP (ABCG2) [8]): > 25%
inhibition at 3 h, 10 µM (MRP1 [16]): 60%
inhibition at 3 h, 10 µM (MRP1 [9]): > 25%
IC50 [10]: 2330 nM
IC50 [11]: 1380 nM
inhibition at 10 µM (P-gp (ABCB1) [19]): 30%
inhibition at 0.5 h, 10 µM (P-gp (ABCB1) [12]): > 25%
IC50 [14]: 409 nM
SMILES: c1ccc(C(c2ccccc2)N2CCN(c3ncnc4c3[nH]c3ccccc34)CC2)cc1

IC50 [20]: 400 nM
IC50 [2]: 600 nM
SMILES: COc1cc2c(cc1OC)CN(CCn1c(-c3ccc(N(C)C)cc3)nc3ccc([N+](=O)[O-])cc3c1=O)CC2

SMILES: COc1cccc2c1C(=O)c1c(O)c3c(c(O)c1C2=O)C[C@@](O)(C(C)=O)C[C@@H]3O[C@H]1C[C@H](N)[C@H](O)[C@H](C)O1 [DAUNORUBICIN]
GI50 (H69AR): 3840 nM
GI50 [21]: 575 nM
RatioGI50 [22]: 54
GI50 [23]: 361 nM
RatioGI50 [24]: 11
GI50 [25]: 10 nM

IC50 [4]: 790 nM
IC50 [13]: 20400 nM
IC50 [2]: 14000 nM
SMILES: N#Cc1cn(Cc2ccccc2)c2c(NCCCc3ccccc3)ncnc12
